Experimental data pooled from the literature.
Target: Serine/threonine-protein kinase Nek5 (NEK5, Homo sapiens, UniProt Q6P3R8)
Sequence (Q6P3R8 1-708, as in one of the studies): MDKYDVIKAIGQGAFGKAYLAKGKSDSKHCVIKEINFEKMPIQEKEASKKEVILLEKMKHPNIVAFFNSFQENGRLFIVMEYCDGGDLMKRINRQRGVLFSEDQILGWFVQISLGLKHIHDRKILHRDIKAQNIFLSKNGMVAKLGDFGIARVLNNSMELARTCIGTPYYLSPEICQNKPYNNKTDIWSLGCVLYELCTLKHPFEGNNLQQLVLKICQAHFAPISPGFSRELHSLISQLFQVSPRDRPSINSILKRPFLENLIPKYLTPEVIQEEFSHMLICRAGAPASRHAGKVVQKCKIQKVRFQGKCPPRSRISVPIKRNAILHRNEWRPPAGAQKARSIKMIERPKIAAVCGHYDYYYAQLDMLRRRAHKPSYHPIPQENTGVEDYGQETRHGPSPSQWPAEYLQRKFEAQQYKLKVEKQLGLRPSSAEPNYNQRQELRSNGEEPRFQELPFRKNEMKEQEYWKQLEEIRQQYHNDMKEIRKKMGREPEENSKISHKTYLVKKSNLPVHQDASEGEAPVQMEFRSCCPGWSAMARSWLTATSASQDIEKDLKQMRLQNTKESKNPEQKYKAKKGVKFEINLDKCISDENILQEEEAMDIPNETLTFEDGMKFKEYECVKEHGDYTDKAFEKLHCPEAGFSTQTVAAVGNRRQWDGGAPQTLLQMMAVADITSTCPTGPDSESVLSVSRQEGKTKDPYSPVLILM

Structure (SMILES) | test | conditions | remaining binding [%]
CN(c1nccc(-c2cnn3ncccc23)n1)C1CC1 | binding | 1 µM | 100
c1ccc(N2CCN(Cc3nc4ccccc4[nH]3)CC2)nc1 | binding, competition with immobilised ligand | 1 µM | 100
O=C(c1ccc(Nc2ncc(Cl)c(-c3ccc(Cl)s3)n2)cc1)N1CCC(N2CCCC2)CC1 | binding, competition with immobilised ligand | 1 µM | 0
C[C@@H]1CCN(c2nccc(-c3cnn4ncccc34)n2)C1 | binding | 1 µM | 100
Cc1cc(NC(=O)c2cccc(S(F)(F)(F)(F)F)c2)cc(-n2ccn3nc(-c4cccnc4)cc23)c1 | cell-free assay, competition with immobilised ligand | 1 µM | 86.8
N[C@@H]1CCN(c2nccc(-c3cnn4ncccc34)n2)C1 | binding | 1 µM | 100
O=C(NCCCN1CCOCC1)c1ccc(Nc2nccc(-c3cc4ccccc4s3)n2)cc1 | binding, competition with immobilised ligand | 1 µM | 4.4
COc1cnc(Nc2cccc(S(N)(=O)=O)c2)nc1N1CCN(c2ccccc2)C(=O)C1 | binding, competition with immobilised ligand | 1 µM | 88
C[C@@H](c1ccc(-n2cnc3c(N)ncnc32)cc1)N1CCc2nn(C)c(Cc3ccccc3)c2C1=O | binding, competition with immobilised ligand | 0.1 µM | 92
C[C@@H](c1cccc(C#N)c1)n1cc(Cl)cc(C(N)=O)c1=N | cell-free assay, competition with immobilised ligand | 1 µM | 100
c1cncc(-c2cccc(Nc3nccc(NC4CCCCC4)n3)c2)c1 | binding, competition with immobilised ligand | 10 µM | 49
CC1CCCN1c1nccc(-c2cnn3ncccc23)n1 (stereo not drawn) | binding | 1 µM | 100
CNC(=O)[C@@H]1CC[C@@H](n2c(-c3ccc4cnccc4c3)nc3ccc(C(=O)NCc4cccc(C(N)=O)c4)cc32)C1 | binding, competition with immobilised ligand | 1 µM | 100
CN(C)c1ncc(F)c(-c2cnn3ncccc23)n1 | binding | 1 µM | 88
FC(F)(F)Oc1cccc(-c2cnc3ccc(-c4ccncc4)nn23)c1 | cell-free assay, competition with immobilised ligand | 5 µM | 74
CCOCCn1cc(C(=O)Nc2ccc(-n3nc(-c4cccnc4)cc3C(F)(F)F)cn2)ccc1=O | cell-free assay, competition with immobilised ligand | 1 µM | 100
Cc1cnc(Nc2ccc(C(=O)N3CCC(N4CCCC4)CC3)cc2)nc1-c1cc2ccccc2s1 | binding, competition with immobilised ligand | 1 µM | 0.1
CC(=O)N1CCC(c2ccc(C(=O)NC(=N)N)cc2C(F)(F)F)CC1 | cell-free assay, competition with immobilised ligand | 1 µM | 100
F[C@@H]1CCN(c2nccc(-c3cnn4ncccc34)n2)C1 | binding | 1 µM | 100
O=C(Nc1cccnn1)N1CCC(=Cc2cccc(Oc3ccc(C(F)(F)F)cn3)c2)CC1 | cell-free assay, competition with immobilised ligand | 1 µM | 97
O=C(Nc1c[nH]nc1C(=O)NC1CCNCC1)c1cc(F)cc(F)c1 | binding, competition with immobilised ligand | 1 µM | 95
